Assay results pooled from the literature.
Protocols differ between the studies behind these lines.
PIK3CA: Phosphatidylinositol 4,5-bisphosphate 3-kinase catalytic subunit alpha isoform (PIK3CA, Homo sapiens, UniProt P42336)
T1R2/T1R3: T1R2/T1R3 (Homo sapiens, UniProt Q7RTX0+Q8TE23)
PIK3CB: Phosphatidylinositol 4,5-bisphosphate 3-kinase catalytic subunit beta isoform (PIK3CB, Homo sapiens, UniProt P42338)
FOLH1: Glutamate carboxypeptidase 2 (FOLH1, Homo sapiens, UniProt Q04609)

| SMILES | target | test | quantity | result |
| --- | --- | --- | --- | --- |
| O=C1C(=Nc2ccc(Cl)cc2)c2ccccc2N1Cc1ccc(Br)cc1 | PIK3CA | enzyme activity, inhibitor, ADP detection | IC50 | 0.0298 µM |
| CN(C)C(=O)c1cc2cnc(Nc3cccc(-c4cccc5c(=O)cc(N6CCOCC6)oc45)c3)nc2n1C1CCCC1 | PIK3CA | enzyme activity, inhibitor, radiometric | IC50 | 8.17 µM |
| CC1=CC(=O)NS(=O)(=O)O1 | T1R2/T1R3 | calcium signal, agonist | EC50 | 1340 µM |
| O=C1Nc2ccccc2/C1=N/c1ccccc1Br | PIK3CB | enzyme activity, inhibitor, ADP detection | IC50 | 0.524 µM |
| CC1(C)CN(CCCCC(=O)N[C@@H](CCCCNC(=O)CCCCCCC(=O)NCCCC[C@H](NC(=O)N[C@@H](CCC(=O)O)C(=O)O)C(=O)O)C(=O)O)CC[N]2CC(C)(C)[S][Tc]2(=[O])[S]1 (some centres unmarked) | FOLH1 | binding, radioligand | Kd | 0.0144 µM |
| OC[C@H]1O[C@H](O[C@]2(CCl)O[C@H](CCl)[C@@H](O)[C@@H]2O)[C@H](O)[C@@H](O)[C@H]1Cl | T1R2/T1R3 | calcium signal, agonist | EC50 | 232 µM |
| CC(C)c1cccc(C(C)C)c1N=C1C(=O)N(Cc2ccc(Br)cc2)c2ccccc21 | PIK3CB | enzyme activity, inhibitor, ADP detection | IC50 | 0.0862 µM |
| O=C(O)CC[C@H](NC(=O)N[C@@H](CCCCNC(=O)CCCCCCC(=O)NCCCC[C@@H](NC(=O)[C@H](CCC(=O)O)NC(=O)[C@H](CCC(=O)O)NC(=O)CCC(=O)NCCCN1CC[S][Tc]2(=[O])[S]CC[N]2CC1)C(=O)O)C(=O)O)C(=O)O (some centres unmarked) | FOLH1 | binding, radioligand | Kd | 0.0068 µM |
| CN1CCN(c2cc(=O)c3ccc(Nc4ncc5cc(C(=O)N(C)C)n(C6CCCC6)c5n4)cc3o2)CC1 | PIK3CA | enzyme activity, inhibitor, radiometric | IC50 | > 10 µM |
| CC1(C)CN(CCCCC(=O)N[C@H](Cc2ccccc2)C(=O)N[C@H](Cc2ccccc2)C(=O)N[C@@H](CCCCNC(=O)CCCCCCC(=O)NCCCC[C@H](NC(=O)N[C@@H](CCC(=O)O)C(=O)O)C(=O)O)C(=O)O)CC[N]2CC(C)(C)[S][Tc]2(=[O])[S]1 (some centres unmarked) | FOLH1 | binding, radioligand | Kd | 0.0155 µM |
| CN(C)C(=O)c1cc2cnc(Nc3cccc4c(=O)cc(N5CCOCC5)oc34)nc2n1C1CCCC1 | PIK3CA | enzyme activity, inhibitor, radiometric | IC50 | > 10 µM |
| CCC(C(=O)N1C(=O)C(=Nc2ccc(Cl)cc2Br)c2ccccc21)c1ccccc1 (centres unmarked) | PIK3CA | enzyme activity, inhibitor, ADP detection | IC50 | 0.409 µM |
| CC[C@H](C)[C@H](NC(=O)[C@H](Cc1nc2ccccc2s1)NC(=O)CCC(=O)O)C(=O)N[C@H]1CCc2cccc3c2N(C1=O)[C@H](C(=O)NCc1cn[nH]n1)C3 | Granzyme B (GZMB, Homo sapiens, UniProt P10144) | enzyme activity, inhibitor, fluorescence | Ki | 0.0378 µM |
| CCCCC(=O)Nc1ccc(-c2ccc3ncn(CCC)c(=O)c3c2)cn1 | Phosphatidylinositol 5-phosphate 4-kinase type-2 beta (PIP4K2B, Homo sapiens, UniProt P78356) | binding, competition with immobilised ligand | Kd | > 20 µM |
